This is a sample that favours compounds with a hit; in the whole collection about 2.6% have one here.
Hsp70 act: transcriptional activators of Hsp70 | activation, % at 10 µM | HeLa Hsp70 promoter luciferase reporter, luminescence; scaled: vehicle 0, proteasome-inhibitor control 100% | 200,000 tested, 0.04% active;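 active = activation above the mean across all tested compounds plus 3 SD, cutoff set per campaign, cut at about 5.5% in these data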;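 note: 100% = MG132 at 30 µM as the positive control and 0% = DMSO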
HSV replic up: HSV replication enhancement; AID 1956; 220,000 tested, 0.005% active; HSV replication augmentation in cells, fold increase; maximum fold increase; in the data active = maximum fold increase above about 1.5; tested in PC3 cells
Rad51 HR inh: blocks human Rad51 in homologous recombination | 200,000 tested, 0.085% active | inhibition, % at 10 µM | Q06609 | hRad51 DNA strand exchange, fluorescence dequenching | AID 1385;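 active = inhibition above 40% at the single screening dose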;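 note: 0% = DMSO control wells and 100% = blanks with heterologous ssDNA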
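Material: Human Rad51 nucleoprotein filaments preassembled on unlabelled ssDNA | Also added: Labelled 47-mer dsDNA for strand exchange | Dosing: Single dose, 10 µM final compound | Schedule: 30-min compound preincubation and 15-min exchange, both room temperature | Technique: Fluorescence dequenching at 485/520 nm | Measure: Percent inhibition relative to plate controls and blanks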
HSF1 inh: HSF1 inhibition; 300,000 tested, 0.77% active; NIH3T3-HGL HSE-luciferase, MG132-induced, luminescence 8 h; stronger effect = lower value; AID 2098; activity change, negative = inhibition, % at 7.5 µM (by protocol);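 active = more than half of replicate wells show activity change below -50%, luminescence cut by over half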;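 note: luciferase reports HSF-1 transcriptional activity via heat shock element; 0% = median of DMSO wells and -100% = zero luminescence signal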
MDM2 E3 inh: blocks human Mdm2 ubiquitin ligase activity. cell-based MDM2 ubiquitination luciferase reporter, 2 h; 0 = plate control, 100 = twice control, blank-subtracted. signal enhancement, % at 5 µM. 210,000 tested, 0.11% active;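 active = signal enhancement of 30% or more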;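 note: luminescence tracks abundance of the self-degrading MDM2-luciferase fusion protein; higher signal means inhibition of MDM2 E3 ligase activity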
Target sequence (Q00987 whole entry, looked up, the tested form may be a part): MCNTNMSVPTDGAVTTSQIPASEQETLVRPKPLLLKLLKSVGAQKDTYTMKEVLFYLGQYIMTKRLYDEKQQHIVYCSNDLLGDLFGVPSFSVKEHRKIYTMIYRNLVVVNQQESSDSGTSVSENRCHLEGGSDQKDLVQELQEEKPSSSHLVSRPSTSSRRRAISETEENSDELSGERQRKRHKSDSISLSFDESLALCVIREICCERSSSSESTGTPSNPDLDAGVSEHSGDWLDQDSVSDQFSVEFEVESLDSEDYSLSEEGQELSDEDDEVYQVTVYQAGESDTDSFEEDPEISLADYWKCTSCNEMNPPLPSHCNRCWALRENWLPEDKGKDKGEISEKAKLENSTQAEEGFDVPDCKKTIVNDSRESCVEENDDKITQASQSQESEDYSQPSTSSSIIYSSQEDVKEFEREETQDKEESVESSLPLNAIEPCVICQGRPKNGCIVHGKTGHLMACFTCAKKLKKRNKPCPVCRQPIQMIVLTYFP
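test system = mammalian cells stably expressing self-ubiquitinating, self-degrading MDM2 E3–luciferase fusion | quantity = 2000 cells/well | incubation = cell settling 4 h, compound treatment 2 h, both 37 °C | signal = luminescence with SteadyLite reagent, 15 min at room temperature | evaluation = % enhancement relative to plate controls after blank subtraction | benchmarks = plate controls and plate blanks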
HSF1 activator: increases HSF-1 driven luciferase reporter signal | NIH3T3-HGL HSF-1 luciferase reporter, MG132, 8 h; 100% = twice DMSO control signal | activation, % at 9 µM | 300,000 tested, 1.7% active;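 active = mean replicate activation of at least 50% with a set share of replicates each reaching 50%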;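 note: 0% = median of the neutral control wells and 100% = twice that signal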
The depositor's hits bear a star; i = inactive; nt = not tested or not shown.

SMILES	Hsp70 act	HSV replic up	Rad51 HR inh	HSF1 inh	MDM2 E3 inh	HSF1 activator
COCCNC(=O)C(c1ccc(C)o1)N(C(=O)C(=O)NC1CCCCC1)c1ccc(F)cc1 (stereo not drawn)	0	i	3	16	-2	3
Cc1ccc(C)c(NC(=O)NCCN2CCCCC2)c1	nt	nt	nt	2	nt	-23
COc1ccc(N2CC(C(=O)N3CCN(c4ccccc4)CC3)CC2=O)cc1 (stereo not drawn)	nt	nt	nt	-3	nt	1
CCOc1ccccc1NC(=O)CCS(=O)(=O)c1ccc2c(c1)CC(C)N2C(C)=O (stereo not drawn)	nt	nt	nt	1	nt	10
Cc1cc(=O)oc2cc(OCCc3ccccc3)ccc12	nt	nt	nt	25	nt	50
OCc1cc(Br)ccc1OCc1nc2ccccc2s1	nt	nt	nt	33	nt	71*
CCC(=O)Nc1cc(NC(=O)CSc2ncc(-c3ccc(F)cc3)n2Cc2ccco2)ccc1C	0	i	0	69	-28	77*
CN1CCc2c(sc(/N=C/c3cc(Cl)ccc3O)c2C#N)C1	nt	i	nt	-52*	-7	-60
Cc1ccc(S(=O)(=O)NCc2ccccc2)cc1C(=O)N(C)Cc1ccccc1F	nt	nt	nt	3	nt	10
O=c1[nH]cc(S(=O)(=O)c2ccccc2)[nH]1	0	i	3	-51*	13	-60
Cc1ccc(NC(=O)CSCc2cc(=O)n3cc(C)sc3n2)c(C)c1	nt	nt	nt	-59*	nt	-69
Cc1ccc(N2NC3(CCN(C(N)=O)CC3)NC2=O)cc1	0	i	-119	-1	0	1
O=C(Nc1cc(Cl)ccc1Cl)c1ccco1	nt	nt	nt	-6	nt	1
Cc1ccc2sc(N(CCCN(C)C)C(=O)CCS(=O)(=O)c3ccccc3)nc2c1C	nt	nt	nt	75	nt	111*
Cc1ccc(S(=O)(=O)N2CCCCC2CCNC(=O)C(=O)NCC2CCCO2)cc1 (stereo not drawn)	nt	nt	nt	-2	nt	1
CC(C)(C)C(=O)NC(=S)NCc1ccccc1	0	i	7	-3	-3	0
Cc1ccc(C(=O)N=c2sccn2C)o1	nt	nt	nt	-3	nt	26
Oc1ccc(O)c(Cc2nc3ccccc3s2)c1	1	i	11	43	-3	69*
O=C(c1cc(Cl)c(=O)n(Cc2ccc(Cl)cc2)c1)N1CCOCC1	0	i	-9	11	-8	27
O=C(/C=C/c1cccc([N+](=O)[O-])c1)N1CCN(c2ccc(F)cc2)CC1	0	i	5	1	-5	19
CNc1nc(CC(C)=O)ns1	0	i	2	-2	-8	-3
Cc1cc(C)cc(N2C(=O)CC(Sc3nnnn3-c3ccccc3)C2=O)c1 (stereo not drawn)	0	i	109*	15	-37	4
CSc1nc(Cl)c(Cc2ccc(OC(C)C)cc2)c(N(C)C)n1	0	nt	-4	17	-7	59*
O=C1/C(=C/c2cccc([N+](=O)[O-])c2)CCc2ccccc21	0	i	nt	4	-7	8
Nn1c(SCc2ccc([N+](=O)[O-])cc2)nc2ccccc2c1=O	nt	nt	nt	20	nt	55*
SMILES	Hsp70 act	HSV replic up	Rad51 HR inh	HSF1 inh	MDM2 E3 inh	HSF1 activator
CCOc1cc(C(=S)N2CCOCC2)ccc1OS(=O)(=O)c1ccc(OC)cc1	nt	nt	nt	-78*	nt	-83
CCOC(=O)c1c(C)[nH]c(C)c1C(=O)CSc1nc2ccccc2n1CCC#N	-1	i	1	-5	-14	-3
COc1ccc(CCNC(=O)c2c(N)no[n+]2[O-])cc1OC	0	i	-3	-1	-8	-23
CCN(CC)Cc1cc(C(=O)O)c(C)o1	0	i	-2	-1	32*	-7
CCOc1ccc(NC(=O)C(C)SC(N)=O)cc1 (stereo not drawn)	0	i	-4	-60*	-85	-70
Cc1ccc(C(=O)N/C(=C\c2ccc(-c3ccccc3[N+](=O)[O-])o2)C(=O)NCCCN2CCOCC2)cc1	nt	nt	nt	20	nt	58*
O=C(O)CN1C(=O)/C(=C\c2cc(Br)ccc2OCc2ccc(F)cc2)SC1=S	nt	nt	nt	21	nt	70*

Screens: PubChem, several laboratories
